Among the data in ChEMBL document CHEMBL3244289, “Synthesis and antibacterial activity of 2'-substituted chelocardin analogues” (1979) are CD50, MIC and Activity values, retold here.

The subject of assay [1] is Proteus mirabilis. Description: Antibacterial activity against Proteus mirabilis infected in sc dosed mouse assessed as protection against bacterial infection. Type of assay: functional. In a few lines: (§1)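 Mice were challenged intraperitoneally with Proteus mirabilis, and compound was given by the line's route (oral or subcutaneous). The CD50 is the total dose in mg/kg that protects 50% of challenged mice.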

Assay [2] has as its system Staphylococcus aureus. Description: Antibacterial activity against Staphylococcus aureus 45 by two-fold agar dilution method. It counts as functional. An outline of the steps:
(§2)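 MIC determined by twofold serial dilution in brain-heart infusion agar. Values are reported in µg/mL.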
On the technique in general: In agar dilution, organisms are placed on agar that contains the substance at set levels.

Assay [3] relates to Streptococcus pyogenes. Description: Antibacterial activity against Streptococcus pyogenes C-203 by two-fold agar dilution method. Type of assay: functional. In a few lines:
as §2

The test system of assay [4] is Proteus mirabilis. Description: Antibacterial activity against Proteus mirabilis by two-fold agar dilution method. Type of assay: functional. An outline of the steps: as §2
The test system of assay [5] is Pseudomonas aeruginosa. As to the kind of experiment: Antibacterial activity against Pseudomonas aeruginosa by two-fold agar dilution method. It counts as functional, organism-based. An outline of the steps: as §2
For assay [6], the system named is Pasteurella multocida. Description: Antibacterial activity against Pasteurella multocida 10544 by two-fold agar dilution method. It counts as functional. An outline of the steps: as §2
The test system of assay [7] is Salmonella typhi. Description: Antibacterial activity against Salmonella typhi by two-fold agar dilution method. It counts as functional, Salmonella enterica subsp. enterica serovar Typhi. To be noted: Salmonella enterica. An outline of the steps:
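MIC in µg/mL by twofold serial agar dilution on brain-heart infusion agar.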

For assay [8], the system named is Escherichia coli. As to the kind of experiment: Antibacterial activity against Escherichia coli Juhl by two-fold agar dilution method. It counts as functional. In a few lines: as §2
The subject of assay [9] is Staphylococcus aureus. Description: Antibacterial activity against Staphylococcus aureus Smith by two-fold agar dilution method. Type of assay: functional. In a few lines:
as §2

Assay [10] deals with Enterococcus. As to the kind of experiment: Antibacterial activity against Enterococcus 89 by two-fold agar dilution method. It counts as functional. In a few lines:
as §2

The subject of assay [11] is Proteus mirabilis. As to the kind of experiment: Antibacterial activity against Proteus mirabilis infected in po dosed mouse assessed as protection against bacterial infection. Type of assay: functional. An outline of the steps: as §1
Assay [12] concerns Klebsiella pneumoniae. Description: Antibacterial activity against Klebsiella pneumoniae 8045 by two-fold agar dilution method. It counts as functional. An outline of the steps:
as §2

Assay [13] has as its system Proteus vulgaris. Description: Antibacterial activity against Proteus vulgaris by two-fold agar dilution method. Type of assay: functional. In a few lines:
as §2

Molecules are shown by their SMILES. Calls of active or inactive are those of the source. The rule behind the calls is not given here.

As for `C/C(=N\N1CCN(CCO)CC1)C1=C(O)[C@H](N)[C@@H]2Cc3c(c(O)c4c(O)c(C)ccc4c3C)C(=O)[C@]2(O)C1=O.Cl`, the CD50 came out at 25 mg/kg in [1] and 100 mg/kg in [11]. In addition, the MIC (usually the lowest concentration that inhibits growth of the organism) in [2] was determined as 12.5 µg/mL; in [3] it was 3.1 µg/mL; in assay [4], 3.1 µg/mL; in assay [6], 0.39 µg/mL; in assay [7] it was 1.56 µg/mL; in [8], 6.2 µg/mL. For the same compound, the MIC in assay [9] came to 6.2 µg/mL; in assay [10], 6.2 µg/mL; in assay [12], 1.56 µg/mL; in assay [13], 3.1 µg/mL. Moreover, in [5], the result was inactive.

Consider `C/C(=N\NC(=N)N)C1=C(O)[C@H](N)[C@@H]2Cc3c(c(O)c4c(O)c(C)ccc4c3C)C(=O)[C@]2(O)C1=O.Cl`, for which the CD50 in assay [1] was 12.5 mg/kg; in assay [11], 100 mg/kg. Also, the MIC in [2] turned out to be 50 µg/mL; in assay [3] it was 25 µg/mL; in [4], 12.5 µg/mL; in assay [6] it was 3.1 µg/mL; in assay [7] it was 25 µg/mL; in [8] it was 25 µg/mL. Besides, the MIC amounted to 50 µg/mL in assay [9], 50 µg/mL in assay [10], 12.5 µg/mL in assay [12] and 12.5 µg/mL in [13]. The result in [5] was inactive.

Turning to `C/C(=N\c1ccc(S(N)(=O)=O)cc1)C1=C(O)[C@H](N)[C@@H]2Cc3c(c(O)c4c(O)c(C)ccc4c3C)C(=O)[C@]2(O)C1=O.Cl`, the CD50 in assay [1] was 6.25 mg/kg; in assay [11], below 25 mg/kg. Besides, the MIC in [2] was found to be 6.2 µg/mL; in assay [3] it was 3.1 µg/mL; in assay [4], 3.1 µg/mL; in assay [6], 0.2 µg/mL; in assay [7], 0.7 µg/mL; in assay [8] it was 6.2 µg/mL. For the same compound, the MIC stood at 3.1 µg/mL in assay [9], 6.2 µg/mL in [10], 1.56 µg/mL in assay [12] and 1.56 µg/mL in assay [13]. Besides, the outcome in [5] was inactive.

As for `C/C(=N\N1CCN(C)CC1)C1=C(O)[C@H](N)[C@@H]2Cc3c(c(O)c4c(O)c(C)ccc4c3C)C(=O)[C@]2(O)C1=O.Cl`, the CD50 worked out at 12.5 mg/kg in assay [1] and 25 mg/kg in assay [11]. The MIC was 6.2 µg/mL in assay [2]; 3.1 µg/mL in assay [3]; 6.2 µg/mL in assay [4]; 0.78 µg/mL in assay [6]; 3.1 µg/mL in [7]; 6.2 µg/mL in [8]. Besides, the MIC in assay [9] worked out at 6.2 µg/mL; in [10], 12.5 µg/mL; in assay [12], 3.1 µg/mL; in [13] it was 6.2 µg/mL. Moreover, in [5], the result was inactive.
